Laboratory results from paper PMC3257516 (Bioorganic & medicinal chemistry, 2011).
Values joined by “and” are separate entries in the source; they are usually repeats but may differ in a detail not shown here. Identical values can stand only once. “Also recorded” adds a separate entry of the source.

Experiments:
[1] = Chemical stability of the inhibitors; assay type: physicochemical; settings: compound not in complex with HPPK
HPPK [2] = target: HPPK (Escherichia coli, UniProt P26281); assay: Fluorometric titration of HPPK with inhibitor; assay type: binding, E. coli; settings: ratio of Kd values, 19 versus 17
Outline: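 Fluorescence titration of HPPK (initial 10 μM) with inhibitor dissolved in DMSO, added as aliquots from a 500 μM stock. Excitation/emission 420/450 nm or 450/480 nm depending on compound; slits 1 and 4 nm. Kd from nonlinear least-squares fit of fluorescence change to a quadratic single-site binding equation using total enzyme and total inhibitor concentrations.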

E. coli HPPK = E. coli HPPK (Escherichia coli, UniProt P26281); assay: HPPK enzyme inhibition assay with [α-32P]-ATP; assay type: biochemical; settings: ratio of IC50 values, 19 versus 17
HPPK [3] = settings: cited from earlier work

HPPK (Escherichia coli, UniProt P26281), sequence (P26281 whole entry): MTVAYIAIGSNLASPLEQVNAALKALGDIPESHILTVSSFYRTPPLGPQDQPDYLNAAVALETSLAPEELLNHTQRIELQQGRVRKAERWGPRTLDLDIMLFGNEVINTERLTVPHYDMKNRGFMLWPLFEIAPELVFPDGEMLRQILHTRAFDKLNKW
E. coli HPPK, sequence (P26281 whole entry): as above

With `Nc1nc2ncc(CNCCN3CCC(SC[C@H]4O[C@@H](n5cnc6c(N)ncnc65)[C@H](O)[C@@H]4O)CC3)nc2c(=O)[nH]1` [Compound 17, 2-amino-6-[(2-{4-[5-(6-amino-purin-9-yl)-3,4-dihydroxy-tetrahydro-furan-2-ylmethylsulfanyl]-piperidin-1-yl}-ethylamino)-methyl]-3H-pteridin-4-one] the chemical stability [1] was “stable”.
In the case of `CC1(C)Nc2nc(N)[nH]c(=O)c2N=C1CNCCN1CCC(SCC2OC(n3cnc4c(N)ncnc43)C(O)C2O)CC1` (centres unmarked) [Compound 18, 2-amino-6-[(2-{4-[5-(6-amino-purin-9-yl)-3,4-dihydroxy-tetrahydro-furan-2-ylmethylsulfanyl]-piperidin-1-yl}-ethylamino)-methyl]-7,7-dimethyl-7,8-dihydro-3H pteridin-4-one], the chemical stability [1] is reported as “not stable; also recorded: tends to degrade”.
For `CC1(C)Nc2nc(N)[nH]c(=O)c2N=C1C(=O)NCCN1CCC(SC[C@H]2O[C@@H](n3cnc4c(N)ncnc43)[C@H](O)[C@@H]2O)CC1` [Compound 19, 2-amino-7,7-dimethyl-4-oxo-3,4,7,8-tetrahydro-pteridine-6-carboxylic acid (2-{4-[5-(6-amino-purin-9-yl)-3,4-dihydroxy-tetrahydro-furan-2-ylmethylsulfanyl]-piperidin-1-yl}-ethyl)-amide], the “increased binding affinity over 17” value (HPPK [2]) was 60 fold and ~ 60 fold, the “increased inhibition ability over 17” value (E. coli HPPK) was 30 fold and the chemical stability [1] was “stable”.
In the case of `Nc1nc2c(c(=O)[nH]1)N=C(CO)CN2` [HP, 6-hydroxymethyl-7,8-dihydropterin], the “Kd for the binding of HP to ligand-free HPPK” value (HPPK [3]) is listed as “mM range” and the “Kd for the binding of HP to the HPPK MgATP complex” value (HPPK [3]) is listed as “sub-μM range”.
For `Nc1ncnc2c1ncn2[C@@H]1O[C@H](COP(=O)(O)OP(=O)(O)OP(=O)(O)O)[C@@H](O)[C@H]1O` [MgATP], the Kd (HPPK [3]; read-out: Kd for the binding of MgATP to HPPK) is given as 2.6 to 4.5 µM.
